Measurements taken from ChEMBL document CHEMBL2021918, “Discovery of S-444823, a potent CB1/CB2 dual agonist as an antipruritic agent” (Bioorg Med Chem Lett, 2012).
The source made the active and inactive calls. The calls are words filed in the database; no cut-off is given here.

Key:
Cannabinoid receptor 2 [1] = target: T1, Cannabinoid receptor 2 (Homo sapiens, UniProt P34972); assay: Displacement of [3H]CP55940 from human CB2 receptor membrane fractions
Procedure, shortened: (§1)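 Membranes from confluent recombinant hCB1 or hCB2 cells: sonicated on ice in 20 mM Tris–HCl pH 7.4, 2 mM EDTA, 0.25 M sucrose with protease inhibitor; spun 3000 rpm 10 min, then supernatant 100,000 g 60 min at 4 °C; pellets stored at −80 °C. Radioligand [3H]-CP55940; its Kd per membrane set by Scatchard analysis.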

Cannabinoid receptor 1 [2] = target: T2, Cannabinoid receptor 1 (Homo sapiens, UniProt P21554); assay: Agonist activity at human CB1 receptor expressed in CHO cells assessed as inhibition of forskolin-induced cAMP levels after 20 mins; assay type: functional, cell-based
Cannabinoid receptor 1 [3] = target: T2, Cannabinoid receptor 1; assay: Displacement of [3H]CP55940 from human CB1 receptor membrane fractions; procedure, shortened: as §1
Cannabinoid receptor 2 [4] = target: T1, Cannabinoid receptor 2; assay: Partial agonist activity at human CB2 receptor expressed in CHO cells assessed as inhibition of forskolin-induced cAMP levels after 20 mins; assay type: functional, cell-based
Procedure, shortened: (§2)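 hCB2-expressing CHO cells in 24-well plates, exposed to compounds 20 min at 37 °C in Hanks'/20 mM HEPES buffer with 0.1 mM IBMX, 0.2 mM Ro20-1724, 0.1% BSA; forskolin 4 µM then added for 45 min at 37 °C; cellular cAMP quantified by kit.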

Cannabinoid receptor 1 [5] = target: T2, Cannabinoid receptor 1; assay: Partial agonist activity at human CB1 receptor expressed in CHO cells assessed as inhibition of forskolin-induced cAMP levels after 20 mins; assay type: functional, cell-based
Cannabinoid receptor 2 [6] = target: T1, Cannabinoid receptor 2; assay: Agonist activity at human CB2 receptor expressed in CHO cells assessed as inhibition of forskolin-induced cAMP levels after 20 mins; assay type: functional, cell-based; procedure, shortened: as §2
Mus musculus [7] = assay: Toxicity in mouse assessed as catalepsy at 0.1 to 1 mg/kg, iv measured at 15 mins post compound administration; assay type: organism-based; parameters: dose 0.1-1 mg/kg, route intravenous; settings: in vivo, 0.25 h
Procedure, shortened: (§3)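 ICR mice, n = 3 per dose, given compound iv in tail vein at 0.1 and 1.0 mg/kg, dissolved in MDAA and PEG solution. Behaviour observed 15 min post-dose and scored: 5 tonic convulsion, 4 catalepsy, 3 prone position/sedation, 2 crawling, 1 decreased locomotion, 0 normal.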

Mus musculus [8] = species on record: Mus musculus; assay: Antipruritic activity against Crj:CD-1 ICR mouse assessed as inhibition of Compound 48/80-induced scratching behaviour at 1 % compound painted on shaven back 15 mins before challenge measured for 30 mins relative to control; assay type: functional
Mus musculus [9] = assay: Toxicity in mouse assessed as sedation at 0.1 to 1 mg/kg, iv measured at 15 mins post compound administration; assay type: organism-based; parameters: dose 0.1-1 mg/kg, route intravenous; settings: in vivo, 0.25 h; procedure, shortened: as §3

T2 sequence (P21554 whole entry): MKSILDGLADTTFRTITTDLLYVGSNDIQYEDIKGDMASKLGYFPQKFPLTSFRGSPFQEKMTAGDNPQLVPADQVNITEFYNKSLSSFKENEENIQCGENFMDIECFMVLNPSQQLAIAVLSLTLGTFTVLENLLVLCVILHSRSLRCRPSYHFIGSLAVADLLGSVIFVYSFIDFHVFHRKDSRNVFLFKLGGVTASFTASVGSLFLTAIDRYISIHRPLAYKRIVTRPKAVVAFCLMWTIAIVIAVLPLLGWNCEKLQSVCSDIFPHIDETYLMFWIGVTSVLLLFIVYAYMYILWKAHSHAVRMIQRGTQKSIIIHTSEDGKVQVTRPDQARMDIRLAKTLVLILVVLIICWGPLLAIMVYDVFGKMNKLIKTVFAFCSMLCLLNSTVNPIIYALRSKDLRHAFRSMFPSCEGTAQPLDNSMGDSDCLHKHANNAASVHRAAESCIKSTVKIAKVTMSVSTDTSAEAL
T1 sequence (P34972 whole entry): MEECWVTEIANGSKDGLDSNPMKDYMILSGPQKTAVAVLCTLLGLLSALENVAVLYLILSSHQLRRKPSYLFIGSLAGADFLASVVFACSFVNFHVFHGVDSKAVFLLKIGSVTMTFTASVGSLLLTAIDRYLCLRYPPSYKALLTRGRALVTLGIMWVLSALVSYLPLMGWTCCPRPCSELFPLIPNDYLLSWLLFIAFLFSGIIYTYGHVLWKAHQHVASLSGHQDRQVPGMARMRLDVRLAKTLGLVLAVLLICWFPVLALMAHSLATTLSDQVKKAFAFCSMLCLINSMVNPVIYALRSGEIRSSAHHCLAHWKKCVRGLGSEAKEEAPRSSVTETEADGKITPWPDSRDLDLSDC

| SMILES | Ki (Cannabinoid receptor 2 [1]) [µM] | IC50 (Cannabinoid receptor 1 [2]) [µM] | Ki (Cannabinoid receptor 1 [3]) [µM] | Activity (Cannabinoid receptor 2 [4]) | Activity (Cannabinoid receptor 1 [5]) | IC50 (Cannabinoid receptor 2 [6]) [µM] | Activity (Mus musculus [7]) | inhibition (INH) (Mus musculus [8]) [%] | Activity (Mus musculus [9]) |
| --- | --- | --- | --- | --- | --- | --- | --- | --- | --- |
| O=C(O)c1csc(NC(=O)c2cc3c(n(CC4CCCCC4)c2=O)CCCCCC3)n1 | > 5 | > 2 | > 5 |  |  |  |  |  |  |
| O=C(N[C@H](C(=O)O)c1ccccc1)c1cc2c(n(CC3CCCCC3)c1=O)CCCCCC2 | 0.0012 | > 2 |  | Active | Active |  |  |  |  |
| O=C(O)c1ccccc1NC(=O)c1cc2c(n(CC3CCCCC3)c1=O)CCCCCC2 | 0.181 | 0.657 | 2.53 |  |  | 0.167 |  |  |  |
| CC(C)(NC(=O)c1cc2c(n(CC3CCCCC3)c1=O)CCCCCC2)C(=O)O | 0.349 |  | 1.35 |  |  |  |  |  |  |
| O=C(O)c1cccc(NC(=O)c2cc3c(n(CC4CCCCC4)c2=O)CCCCCC3)c1 | 0.614 | 0.611 | 1.56 |  |  | 0.268 |  |  |  |
| O=C(N[C@@H](C(=O)O)c1ccccc1)c1cc2c(n(CC3CCCCC3)c1=O)CCCCCC2 | 0.003 | > 2 | 0.069 | Active | Active | 0.0044 |  |  |  |
| O=C(O)Cc1csc(NC(=O)c2cc3c(n(CC4CCCCC4)c2=O)CCCCCC3)n1 |  |  |  |  |  |  | Non-toxic | 109 | Non-toxic |
| O=C(O)c1ccc(CNC(=O)c2cc3c(n(CC4CCCCC4)c2=O)CCCCCC3)cc1 | 0.923 |  |  |  |  |  |  |  |  |
| O=C(O)CCc1csc(NC(=O)c2cc3c(n(CC4CCCCC4)c2=O)CCCCCC3)n1 |  |  |  |  |  |  | Non-toxic |  | Non-toxic |
| O=C(O)c1ccc(NC(=O)c2cc3c(n(CC4CCCCC4)c2=O)CCCCCC3)cc1 | 0.107 | 0.291 | 0.37 |  |  | 0.038 |  |  |  |
| O=C(N[C@H](C(=O)O)C1CCCCC1)c1cc2c(n(CC3CCCCC3)c1=O)CCCCCC2 | 0.111 | > 2 | 3.06 |  |  | 0.051 |  |  |  |
| O=C(O)Cc1cnc(NC(=O)c2cc3c(n(CC4CCCCC4)c2=O)CCCCCC3)s1 | 0.0046 | 0.023 | 0.235 | Active | Active | 0.0035 |  |  |  |
| O=C(O)Cc1cccc(NC(=O)c2cc3c(n(CC4CCCCC4)c2=O)CCCCCC3)c1 | 0.12 | 0.997 | 2.88 |  |  | 0.18 |  |  |  |
| O=C(O)Cc1ccccc1NC(=O)c1cc2c(n(CC3CCCCC3)c1=O)CCCCCC2 | 0.046 |  | 0.548 |  |  |  |  |  |  |
| O=C(O)Cc1ccc(NC(=O)c2cc3c(n(CC4CCCCC4)c2=O)CCCCCC3)cc1 | 0.074 | > 2 | 3.99 |  |  | 0.096 |  |  |  |
| O=C(O)c1cnc(NC(=O)c2cc3c(n(CC4CCCCC4)c2=O)CCCCCC3)s1 | 0.885 | > 2 | > 5 |  |  | 0.8 |  |  |  |
| CC(C)[C@H](NC(=O)c1cc2c(n(CC3CCCCC3)c1=O)CCCCCC2)C(=O)O | 0.116 |  | 1.88 |  |  |  |  |  |  |
| O=C(N[C@@H](Cc1ccccc1)C(=O)O)c1cc2c(n(CC3CCCCC3)c1=O)CCCCCC2 | 0.033 | 0.297 | 0.738 |  |  | 0.126 |  |  |  |
